# In the library only some 2.1% were active in any assay of this set; here they are far more common.
# hK5 inh = inhibitors of human kallikrein 5. Q9Y337. recombinant hK5, fluorogenic AMC substrate cleavage. inhibition, % at 5 µM. hit rate 0.59% among 210,000. AID 873;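 active = inhibition of 40% or more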;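 note: 0% = enzyme controls without compound and 100% = no-enzyme blanks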
# Target sequence (Q9Y337 67-293 limits assumed): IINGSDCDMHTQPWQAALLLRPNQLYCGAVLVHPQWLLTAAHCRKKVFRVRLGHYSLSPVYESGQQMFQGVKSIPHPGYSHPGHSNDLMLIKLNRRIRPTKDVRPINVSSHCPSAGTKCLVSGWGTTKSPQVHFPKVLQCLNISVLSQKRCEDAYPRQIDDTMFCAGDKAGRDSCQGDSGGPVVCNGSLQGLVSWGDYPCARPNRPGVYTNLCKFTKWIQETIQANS
# PGE2 EP2 inh = blocks the human prostaglandin E2 receptor EP2; P43116; C6 glioma cells expressing human EP2, cAMP TR-FRET; cells stimulated with saturating PGE2; inhibition, % at 25 µM; hit rate 0.52% among 260,000; AID 1422;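 active = percent inhibition above 40 after rounding to a whole number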;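 note: rat C6 glioma host cells with rolipram phosphodiesterase inhibitor present; the protocol text gives 20 µM as final concentration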
# Target sequence (P43116 whole entry, looked up): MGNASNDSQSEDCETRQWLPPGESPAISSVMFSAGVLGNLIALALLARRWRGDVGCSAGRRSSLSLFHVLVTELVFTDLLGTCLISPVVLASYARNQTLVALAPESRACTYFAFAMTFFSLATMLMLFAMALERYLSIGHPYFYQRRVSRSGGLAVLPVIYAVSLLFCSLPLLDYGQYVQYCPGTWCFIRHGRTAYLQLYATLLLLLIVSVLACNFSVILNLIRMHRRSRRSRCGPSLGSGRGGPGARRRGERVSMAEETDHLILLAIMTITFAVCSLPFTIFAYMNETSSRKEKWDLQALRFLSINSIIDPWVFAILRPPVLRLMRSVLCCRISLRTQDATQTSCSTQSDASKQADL
# FXIa inh = inhibitors of human coagulation factor XIa; P03951; purified FXIa, Boc-Glu-Ala-Arg-AMC fluorogenic substrate; AID 798; inhibition, % at 5 µM; hit rate 0.14% among 220,000;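 active = inhibition of at least 40%; inactive = inhibition below 40%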;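 note: fluorescence of freed AMC excited at 355 nm; 0% = enzyme without compound and 100% = no enzyme blank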
# EP2 mod = modulators of human EP2 prostaglandin E2 receptor; EP2-expressing cells, cAMP HTRF FRET, PGE2 co-stimulation; hit rate 0.83% among 260,000; induction, % at 25 µM; AID 940;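 active = compounds whose cAMP rise, as percent of the full-agonist control response, exceeds 60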;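 note: rat C6 glioma line stably carrying human EP2 under a CMV promoter; the protocol text gives 20 µM as final concentration; 100% = response of wells given 1 µM PGE2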
# Thrombin inh = thrombin (human) inhibition; alpha-thrombin, Boc-VPR-AMC fluorogenic substrate cleavage; inhibition, % at 5 µM; hit rate 0.26% among 220,000;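 active = inhibition at or above 40%; inactive = inhibition below 40%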;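 note: 0% = enzyme with no compound and 100% = wells without enzyme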
#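 Assay system: human alpha-thrombin enzyme. Reagent: Boc-VPR-AMC substrate, 15 µM final. Compound dosing: one concentration per compound, 5 µM, with 0.2% DMSO. Incubation: room-temperature reaction. Technique: AMC fluorescence, 355/460 nm. Measure: % inhibition relative to enzyme controls and enzyme-free blanks.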
# FXIIa inh = factor XIIa (human) inhibition; AID 800; purified FXIIa, Boc-QGR-AMC fluorogenic substrate, 2 h; inhibition, % at 5 µM; hit rate 0.3% among 220,000; P00748; in the data active = inhibition above about 40%;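 note: 0% = enzyme with no compound and 100% = blank without enzyme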
# EP2 cAMP induct = human EP2 receptor cAMP induction, negative in counter-screens | AID 1080 | hit rate 47% among 1,300 | shares compounds with EP2 mod | calls only at 20 µM (by protocol) | C6 glioma EP2 cells, cAMP HTRF induction; plus low (about EC15) PGE2 agonist;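 active = cAMP induction above 50% in the main assay while under 30% in all four parallel counter assays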;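 note: rat C6 glioma cells stably expressing human EP2 receptor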
# The depositor's hits bear a star; i = inactive; x = not tested or not shown; + = active, no number.
SMILES,hK5 inh,PGE2 EP2 inh,FXIa inh,EP2 mod,Thrombin inh,FXIIa inh,EP2 cAMP induct
O=C1C=CC(=O)N1c1ccc(O)cc1,-9,8,5,-55,-5,7,x
COc1ccc2c(c1)cc(C)c1nn(CC(=O)N3CCCCC3C)c(=O)n12 (stereo unspecified),x,4,x,-32,x,x,x
O=C(O)CSc1ccc2ccccc2n1,3,14,3,67*,1,4,i
COC(=O)NC1(C(F)(F)F)C(=O)NC(C)=C1C(=O)OC (stereo unspecified),-6,10,5,71*,1,18,i
Cc1cccc(NCc2nc3ccccc3n2Cc2ccccc2)c1,5,-1,-3,66*,0,2,i
CC1(C)C(=O)Nc2ccccc2N1C(=O)CSc1ncccn1,18,6,0,-2,2,22,x
Cc1cccc(CSc2ncnc3ccccc23)c1,-8,7,-4,71*,-7,11,i
Cc1cc(C)n2ncc(C(=O)NC(C)c3ccccc3)c2n1 (stereo unspecified),x,10,x,-8,x,x,x
Cc1cc2n(n1)C(c1ccc(C(=O)O)cc1)Nc1ccccc1-2 (stereo unspecified),x,8,x,6,x,x,x
CC(C)(C)NC(=O)C(c1cccs1)N(Cc1cccs1)C(=O)c1snc(C(N)=O)c1N (stereo unspecified),x,4,x,16,x,x,x
O=C1c2ccccc2OC2(C=Cc3ccccc3O2)N1Cc1ccccc1 (stereo unspecified),-20,x,-1,76*,-2,12,+
COc1ccc2c(CC(=O)O)cc(=O)oc2c1,1,7,0,20,-4,2,x
CCOP(=O)(c1ccccc1)c1nc(-c2ccccc2C)oc1N1CCCCC1 (stereo unspecified),-16,5,-5,70*,-6,14,+
COc1cc(/C=N/NC(=O)c2cccc([N+](=O)[O-])c2)ccc1OCc1ccccc1,2,2,5,-8,1,15,x
CCOC(=O)C1=C(CC)OC(N)=C(C#N)C1c1ccsc1 (stereo unspecified),-12,6,-2,57,-4,6,i
O=C(c1ncoc1-c1cccc(F)c1)N1CCN(c2nc3ccccc3s2)CC1,x,11,x,-76,x,x,x
COC(=O)c1ccc(Oc2cc(C)nc(NCc3ccccc3)n2)cc1,-7,11,2,70*,2,7,+
Cc1ccc2[nH]c(=O)c(CN(Cc3ccccc3)Cc3nnnn3C3CCCCC3)cc2c1,x,13,x,45,x,x,x
COc1cc(C2Oc3cc(C4Oc5cc(O)cc(O)c5C(=O)C4O)ccc3OC2CO)ccc1O (stereo unspecified),-5,10,8,80*,-4,5,i
COC(=O)[C@@]1(Cc2ccc(OC)cc2)[C@@H]2C(=CC(=O)[C@H]2CC(=O)C(=O)N(C)C)CN1C(=O)c1ccccc1,-6,16,5,4,3,17,x
CCOC(=O)c1[nH]c2ccc(OC)cc2c1NS(=O)(=O)c1ccc(Cl)s1,8,4,29,96*,-1,16,+
CC1=CCc2c(cc3oc(C)cc(=O)c3c2O)OC1,x,4,x,52,x,x,i
COc1ccc(-c2csc3nc(C)nc(N4CCC(C)CC4)c23)cc1OC,-22,12,7,70*,-2,-1,i
COc1ccc(-c2oc3ccc(N4CCOCC4)cc3c2C#CC2(O)CCCCC2)cc1,x,8,x,x,x,x,x
CN=C1CC(SC)=C1c1ccc(C)cc1,5,56*,8,72*,0,14,+
SMILES,hK5 inh,PGE2 EP2 inh,FXIa inh,EP2 mod,Thrombin inh,FXIIa inh,EP2 cAMP induct
Cc1cccc2cc(CN(Cc3ccc4c(c3)OCO4)S(=O)(=O)c3ccccc3)c(=O)[nH]c12,x,10,x,-23,x,x,x
CC(C)CCn1c(-c2nonc2N)nc2ccccc21,-7,11,1,70*,1,8,i
O=C(c1ccc(O)cc1)c1ccc(C(=O)c2ccc(O)cc2)cc1,2,11,2,-45,3,6,x
c1ccc(-c2cc(-c3ccncc3)nc3ccc4ccccc4c23)cc1,-12,5,6,99*,-5,13,+
Cn1c(=O)[nH]c(=O)c2c1nc(CN1CCN(c3ccccc3F)CC1)n2CCCc1ccccc1,21,12,10,85*,22,26,i
CCC(C)NC(=O)c1cnc2n(c1=O)CCS2 (stereo unspecified),0,12,9,2,-1,17,x
CCCc1cc(-c2n[nH]c(=S)n2C(C)c2ccccc2)cs1 (stereo unspecified),-3,-1,-3,68*,-5,5,+
COc1ccc(C(=O)Oc2c(C)occc2=O)cc1OC,-2,9,5,32,-2,2,x
COc1ccccc1NC(=S)N(CCCN(C)C)Cc1cc2cc3c(cc2[nH]c1=O)OCO3,-1,6,-3,-7,-6,5,x
COC(=O)c1c(NC(=S)NC(=O)c2ccccc2F)sc2c1CCCC2,x,9,x,-3,x,x,x
O=C1COc2ccccc2N1Cc1ccccc1Cl,-12,7,-4,68*,3,16,i
O=C(NCc1ccc2c(c1)OCO2)C12CN(Cc3ccccc3)CC1C(c1cccc([N+](=O)[O-])c1)=NO2 (stereo unspecified),30,19,18,9,26,20,x
Cc1cc(-c2cn[nH]c2C2CCCN(C(=O)C(C)c3ccccc3)C2)on1 (stereo unspecified),x,x,x,20,x,x,x
COc1ccc(-c2cc(C(F)(F)F)nc(N3CCOCC3)n2)cc1OC,10,6,8,70*,2,18,+
Cc1cccc(OCC(=O)Nc2ccccc2-c2ccccc2)c1,-12,6,-3,71*,-5,2,+
COc1ccc2cc(CN(CC3CCCO3)C(=S)Nc3ccc(C)cc3)c(=O)[nH]c2c1 (stereo unspecified),x,17,x,23,x,x,x
C/C(=N\N(Cc1ccccc1)c1ccccc1)c1ccncc1,-2,17,-3,75*,-5,x,+
CCN(c1cccc(C)c1)S(=O)(=O)c1ccc2c3c(cccc13)C(=O)N2,-12,15,-5,79*,-5,-3,+
COc1ccc2c(c1)C(=O)CC1(CCN(C(=O)N3CCOCC3)CC1)O2,x,1,x,-34,x,x,x
CCCn1c(Nc2nc3ccccc3n2C)nc2ccccc21,-275,8,-8,71*,-4,8,i
CC1(C)C2CCC(C2)C1(C)NC(=O)CNCc1ccco1 (stereo unspecified),x,13,x,6,x,x,x
C/C(CCc1oc2ccccc2c1-c1ccc(C)o1)=N/O,-11,4,3,75*,2,3,+
CSc1ncc2c(n1)-c1cc(C)ccc1SC2,-8,13,3,78*,20,13,+
N#C/C(=C\C1CC=CCC1)c1nc2ccccc2[nH]1 (stereo unspecified),-2,21,4,-47,1,10,x
CC(=O)c1sc(-c2ccccn2)nc1C,x,8,2,1,1,9,x
CCCC(c1nnnn1CCc1ccc(OC)c(OC)c1)N1CCN(c2ncccn2)CC1 (stereo unspecified),x,3,x,4,x,x,x
CC(C)c1ccc(NC(=O)CSc2nnc3n(CC(=O)N4CCCC4)c4ccccc4n23)cc1,x,16,x,16,x,x,x
